The values below come from ChEMBL document CHEMBL1150796, “A novel fluorescence intensity screening assay identifies new low-molecular-weight inhibitors of the gp41 coiled-coil domain of human immunodeficiency virus type 1” (Antimicrob Agents Chemother, 2007).

Assay [1] in a line: Inhibition of HIV1 gp41 by metallopeptide-based fluorescence assay. Further details: species or system Human immunodeficiency virus 1. In short, it runs like this: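 HR1 coiled-coil metallopeptide receptor [Fe(II)(env2.0)3]2+ (7.2 μM final) was mixed with LY-labelled HR2 probe C18-Aib-LY (1 μM) and 20 μM inhibitor in 25 mM Tris, 25 mM sodium acetate pH 7.0, 0.01% Tween 20, 4% DMSO. Inhibitor displacement relieved quenching; fluorescence was read at ex 425/em 540 nm. Signal was taken as primary/control scan ratio and Ki derived from binding equations.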

Assay [2] deals with Human immunodeficiency virus 1. Put plainly: Antiviral activity against HIV1 assessed as inhibition of fusion of gp160 expressing human HeLa cells and CCR5-expressing Tat-long terminal repeat luciferase reporter cells. Format: functional, organism-based. Conditions: Human immunodeficiency virus 1, HeLa. In short, it runs like this: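 Cell-cell fusion run by a collaborating lab: HeLa effector cells with inducible gp160 expression were mixed with CCR5-expressing Tat-LTR-luciferase reporter cells, and syncytium formation was scored. DMSO in cell culture was capped at 1%.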

Assay [3] in a line: Inhibition of HIV1 gp41 by metallopeptide-based fluorescence assay using dose response study. Further details: species or system Human immunodeficiency virus 1. The method in brief:
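Competitive dose-response with 7.2 μM Fe(II) HR1 metallopeptide receptor and 1 μM C18-Aib-LY probe across varying inhibitor concentrations. Buffer was pH 7.0 Tris/acetate with 0.01% Tween 20 and 4% DMSO; read at ex 425/em 540 nm, relative to free-probe maximum. Curves were fit to equations 5 and 8 for Ki; three independent experiments, mean ± SD.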

In assay [4] the test system is Human immunodeficiency virus 1. Put plainly: Antiviral activity against HIV1 assessed as syncytium inhibition by cell-cell fusion assay. Format: functional, organism-based. In short, it runs like this:
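HIV-1 fusion run as a cell-cell assay: HeLa effector cells with inducible gp160 expression were paired with CCR5-expressing reporter cells carrying Tat-responsive LTR-luciferase, with luciferase as the read-out. DMSO in culture was capped at 1%.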

For assay [5], the system named is Human immunodeficiency virus 1. Put plainly: Antiviral activity against HIV1 assessed as six-helix bundle formation assay. Format: functional.

Square brackets hold non-standard residues; d marks the D form. Peptide text beside a SMILES is read from it. Aib = CC(C)(N)C(=O)O

For the compound `O=C(O)c1ccc(NC(=O)c2cccc(Cc3cccc4cccnc34)c2)c(Cc2cccc(F)c2)c1`, the inhibitory constant (Ki) is 1150 nM in assay [1] and 1510 nM in assay [3]. Moreover, the 50% inhibitory concentration (IC50) in assay [2] turned out to be 8000 nM.

For the compound `O=C(O)c1ccc(NC(=O)c2cccc(Cc3ccc(F)cc3)c2)c(Cc2cccc([N+](=O)[O-])c2)c1`, the results for the inhibitory constant (Ki) in assay [1] and in assay [3] were 1200 nM and 1340 nM, respectively. For the same compound, the IC50 in assay [2] is 8000 nM.

As for `CC[C@H](C)[C@H](NC(=O)[C@H](CC(C)C)NC(=O)[C@H](CO)NC(=O)[C@@H](NC(=O)[C@H](Cc1ccc(O)cc1)NC(=O)[C@H](CC(N)=O)NC(=O)C(C)(C)NC(=O)[C@@H](NC(=O)[C@H](CCC(=O)O)NC(=O)[C@H](CCCNC(=N)N)NC(=O)[C@H](CC(=O)O)NC(=O)[C@H](Cc1c[nH]c2ccccc12)NC(=O)[C@H](CCC(=O)O)NC(=O)C(C)(C)NC(=O)[C@H](Cc1c[nH]c2ccccc12)NC(=O)[C@@H](NC(=O)[C@H](CCSC)NC(C)=O)[C@@H](C)O)[C@@H](C)CC)[C@@H](C)O)C(=O)N[C@@H](CS)C(N)=O` (Ac-MTW[Aib]EWDREI[Aib]NYTSLIC-NH2), the inhibitory constant (Ki) in assay [1] was found to be 600 nM; in assay [3] it was 800 nM.

As for `O=C(O[C@@H]1Cc2c(O)cc(O)cc2O[C@H]1c1cc(O)c(O)c(O)c1)c1cc(O)c(O)c(O)c1` (single isomer, unassigned) [GALLOCATECHIN GALLATE], the 50% inhibitory concentration (IC50) in assay [4] amounted to 4320 nM.

For `O=C(O[C@@H]1Cc2c(O)cc(O)cc2O[C@@H]1c1cc(O)c(O)c(O)c1)c1cc(O)c(O)c(O)c1` [EPIGALOCATECHIN GALLATE], the IC50 in assay [5] was determined as 19900 nM.
